Results: ChEMBL document CHEMBL1124128, “Angiotensin-converting enzyme inhibitors. Mercaptan, carboxyalkyl dipeptide, and phosphinic acid inhibitors incorporating 4-substituted prolines” (J Med Chem, 1988)
Several values for one entry are separate records, joined by “and”; a condition that tells them apart may be missing. Identical values can stand only once.

Columns and labels:
[1] = target: T1, Angiotensin-converting enzyme (Rattus norvegicus) (UniProt P47820); test: In vitro inhibition of rat Angiotensin I converting enzyme
T1 sequence (whole entry): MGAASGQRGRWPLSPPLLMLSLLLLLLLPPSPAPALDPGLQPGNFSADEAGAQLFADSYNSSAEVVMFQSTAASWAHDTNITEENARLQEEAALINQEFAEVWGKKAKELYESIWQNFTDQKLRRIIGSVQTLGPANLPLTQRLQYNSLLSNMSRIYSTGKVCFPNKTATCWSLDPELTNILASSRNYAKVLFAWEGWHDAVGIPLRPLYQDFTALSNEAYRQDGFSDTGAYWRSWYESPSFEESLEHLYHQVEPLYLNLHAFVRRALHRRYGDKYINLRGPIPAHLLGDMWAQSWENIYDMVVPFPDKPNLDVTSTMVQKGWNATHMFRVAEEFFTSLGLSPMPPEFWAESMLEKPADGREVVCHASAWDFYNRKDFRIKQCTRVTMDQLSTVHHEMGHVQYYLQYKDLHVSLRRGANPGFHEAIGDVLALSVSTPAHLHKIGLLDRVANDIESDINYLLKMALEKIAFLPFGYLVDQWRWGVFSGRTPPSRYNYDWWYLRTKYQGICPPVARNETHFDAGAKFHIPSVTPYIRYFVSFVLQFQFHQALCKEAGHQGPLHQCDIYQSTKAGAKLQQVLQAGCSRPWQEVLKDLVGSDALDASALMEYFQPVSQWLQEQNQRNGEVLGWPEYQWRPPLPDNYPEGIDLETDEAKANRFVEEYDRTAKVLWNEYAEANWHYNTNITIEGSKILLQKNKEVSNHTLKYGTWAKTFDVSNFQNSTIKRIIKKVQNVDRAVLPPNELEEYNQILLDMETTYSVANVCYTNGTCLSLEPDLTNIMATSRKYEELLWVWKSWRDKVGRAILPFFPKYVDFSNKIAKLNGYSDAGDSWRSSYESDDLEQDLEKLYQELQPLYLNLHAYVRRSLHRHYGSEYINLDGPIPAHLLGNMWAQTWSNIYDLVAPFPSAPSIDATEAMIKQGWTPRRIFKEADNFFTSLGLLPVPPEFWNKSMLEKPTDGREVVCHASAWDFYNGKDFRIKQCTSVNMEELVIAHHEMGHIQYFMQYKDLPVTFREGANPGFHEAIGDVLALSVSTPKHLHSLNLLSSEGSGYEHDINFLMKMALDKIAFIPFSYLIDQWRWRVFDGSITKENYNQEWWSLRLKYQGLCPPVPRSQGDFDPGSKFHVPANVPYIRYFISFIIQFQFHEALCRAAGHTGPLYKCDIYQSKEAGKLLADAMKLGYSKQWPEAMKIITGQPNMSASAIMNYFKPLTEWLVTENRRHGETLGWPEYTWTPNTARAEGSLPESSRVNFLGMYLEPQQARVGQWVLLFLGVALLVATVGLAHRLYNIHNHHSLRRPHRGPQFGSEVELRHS

[2] = target: T2, Angiotensin-converting enzyme (Oryctolagus cuniculus, UniProt P12822); test: Inhibitory activity against rabbit lung angiotensin-1 converting enzyme
T2 sequence (P12822 whole entry): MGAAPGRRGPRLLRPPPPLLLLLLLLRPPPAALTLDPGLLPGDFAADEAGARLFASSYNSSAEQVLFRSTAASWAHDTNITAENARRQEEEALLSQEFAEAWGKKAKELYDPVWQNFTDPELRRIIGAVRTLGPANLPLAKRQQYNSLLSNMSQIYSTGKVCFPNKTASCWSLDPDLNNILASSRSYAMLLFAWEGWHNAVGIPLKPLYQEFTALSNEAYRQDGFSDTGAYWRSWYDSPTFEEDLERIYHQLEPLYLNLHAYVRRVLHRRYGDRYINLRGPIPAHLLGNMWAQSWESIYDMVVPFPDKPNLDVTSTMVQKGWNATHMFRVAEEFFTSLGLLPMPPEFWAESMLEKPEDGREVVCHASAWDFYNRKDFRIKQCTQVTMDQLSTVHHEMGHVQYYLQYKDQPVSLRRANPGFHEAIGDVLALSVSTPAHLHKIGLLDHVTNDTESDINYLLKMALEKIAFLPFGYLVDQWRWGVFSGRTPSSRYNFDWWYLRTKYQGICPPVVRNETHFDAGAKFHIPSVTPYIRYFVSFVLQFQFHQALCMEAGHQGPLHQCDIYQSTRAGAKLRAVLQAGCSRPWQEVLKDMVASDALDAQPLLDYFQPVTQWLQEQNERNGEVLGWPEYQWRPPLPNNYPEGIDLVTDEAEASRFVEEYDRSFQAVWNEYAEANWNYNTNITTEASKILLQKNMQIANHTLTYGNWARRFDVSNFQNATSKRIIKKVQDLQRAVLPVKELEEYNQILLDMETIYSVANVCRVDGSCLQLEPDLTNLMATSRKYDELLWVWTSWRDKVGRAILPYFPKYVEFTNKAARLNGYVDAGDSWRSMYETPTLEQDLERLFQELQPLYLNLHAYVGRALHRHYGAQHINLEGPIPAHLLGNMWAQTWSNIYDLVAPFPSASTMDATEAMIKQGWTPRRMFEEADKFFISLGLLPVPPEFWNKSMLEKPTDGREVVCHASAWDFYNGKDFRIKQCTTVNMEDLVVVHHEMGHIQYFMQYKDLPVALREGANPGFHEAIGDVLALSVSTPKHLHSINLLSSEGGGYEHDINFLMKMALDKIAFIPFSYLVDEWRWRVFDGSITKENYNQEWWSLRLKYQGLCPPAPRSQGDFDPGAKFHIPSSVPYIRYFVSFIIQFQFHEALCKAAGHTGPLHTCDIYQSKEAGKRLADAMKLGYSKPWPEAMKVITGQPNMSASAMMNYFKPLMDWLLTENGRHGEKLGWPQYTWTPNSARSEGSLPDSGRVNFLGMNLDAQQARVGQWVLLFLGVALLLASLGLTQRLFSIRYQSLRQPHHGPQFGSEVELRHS

[3] = tested on: Rattus norvegicus; test: % Inhibition of angiotensin-I induced pressor response in normotensive rats after intravenous dosing of 0.5 umol/kg; assay type: functional
Method in brief: (§1)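 Conscious, unrestrained male Sprague–Dawley rats (225–275 g) with indwelling aortic and vena caval catheters, allowed at least 2 weeks of recovery. Aortic pressure recorded directly. Baseline pressor responses to AI (310 ng/kg iv) and AII (100 ng/kg iv) were taken first. Compound was given iv in 0.1 mL water or 5% NaHCO3, and responses were followed for up to 70 min. Maximum % inhibition is the mean of four animals per dose.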

[4] = tested on: Rattus norvegicus; test: % Inhibition of angiotensin-I induced pressor response in normotensive rats after intravenous dosing of 1.5 umol/kg; assay type: functional; method in brief: as §1
[5] = tested on: Rattus norvegicus; test: (§2) % Inhibition of angiotensin-I induced pressor response in normotensive rats after intravenous dosing of 5 umol/kg; assay type: functional; method in brief: as §1
[6] = tested on: Rattus norvegicus; test: % Inhibition of angiotensin-I induced pressor response in normotensive rats after peroral dosing of 150 umol/kg; assay type: functional; details: po
Method in brief: (§3)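 Conscious, unrestrained catheterized male Sprague–Dawley rats (225–275 g) had direct aortic pressure recording. Baseline pressor responses were taken to AI (310 ng/kg iv) and AII (100 ng/kg iv). Compound was given orally in water, 5% NaHCO3 or 1% agar suspension. AI and AII responses were then tracked up to 280 min. Maximum % inhibition is the mean response of four animals per dose.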

[7] = tested on: Rattus norvegicus; test: % Inhibition of angiotensin-I induced pressor response in normotensive rats after peroral dosing of 50 umol/kg; assay type: functional; details: po; method in brief: as §3
[8] = tested on: Rattus norvegicus; test: (§4) % Inhibition of angiotensin-I induced pressor response in normotensive rats after peroral dosing of 15 umol/kg; assay type: functional; details: po; method in brief: as §3
[9] = tested on: Rattus norvegicus; test: % Inhibition of angiotensin-I induced pressor response in normotensive rats after peroral dosing of 0.5 umol/kg; assay type: functional; details: po; method in brief: as §3
[10] = tested on: Rattus norvegicus; test: % Inhibition of angiotensin-I induced pressor response in normotensive rats after peroral dosing of 1.5 umol/kg; assay type: functional; details: po; method in brief: as §3
[11] = tested on: Rattus norvegicus; test: % Inhibition of angiotensin-I induced pressor response in normotensive rats after peroral dosing of 0.15 umol/kg; assay type: functional; details: po; method in brief: as §3
[12] = tested on: Rattus norvegicus; test: % Inhibition of angiotensin-I induced pressor response in normotensive rats after intravenous dosing of 0.15 umol/kg; assay type: functional; method in brief: as §1
[13] = tested on: Rattus norvegicus; test: (§5) % Inhibition of angiotensin-I induced pressor response in normotensive rats after intravenous dosing of 0.05 umol/kg; assay type: functional
Method in brief: (§6)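 Male Sprague–Dawley rats (225–275 g) fitted with indwelling abdominal aorta and vena cava catheters, recovered at least 2 weeks, then tested conscious and unrestrained. Aortic pressure was recorded directly. Pressor responses to AI (310 ng/kg iv) and AII (100 ng/kg iv) were taken before dosing. Compound was given iv in water or 5% NaHCO3, and responses were followed up to 70 min. Maximum % inhibition is the mean of four animals per dose.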

[14] = tested on: Rattus norvegicus; test: % Inhibition of angiotensin-I induced pressor response in normotensive rats after peroral dosing of 5 umol/kg; assay type: functional; details: po; method in brief: as §3
[15] = tested on: Rattus norvegicus; test: as §4; assay type: functional; details: po; remark: listed apart in the source
Method in brief: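 Catheterized conscious male Sprague–Dawley rats (225–275 g). Baseline pressor responses to AI (310 ng/kg iv) and AII (100 ng/kg iv) were taken. Compound was given orally in 0.75 mL water, 5% NaHCO3 or 1% agar suspension, and AI/AII responses were followed for up to 280 min. Maximum % inhibition is the mean of four animals per dose.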

[16] = target: T1, Angiotensin-converting enzyme (Rattus norvegicus); test: Evaluated for inhibition of Angiotensin I converting enzyme in rat; assay type: functional; details: concentration not given here
[17] = tested on: Rattus norvegicus; test: % Inhibition of angiotensin-I induced pressor response in normotensive rats after intravenous dosing of 0.015 umol/kg; assay type: functional; method in brief: as §6
[18] = tested on: Rattus norvegicus; test: as §5; assay type: functional; method in brief: as §1; remark: listed apart in the source
[19] = tested on: Rattus norvegicus; test: as §2; assay type: functional; method in brief: as §6; remark: listed apart in the source

| SMILES | T50 [1] | inhibition in vivo at 0.5 µmol/kg [3] | inhibition in vivo at 1.5 µmol/kg [4] | inhibition in vivo at 5 µmol/kg [5] | inhibition in vivo at 0.15 µmol/kg [12] | inhibition in vivo at 0.05 µmol/kg [13] | inhibition in vivo at 5 µmol/kg [14] | also measured |
| --- | --- | --- | --- | --- | --- | --- | --- | --- |
| O=C(O)[C@@H]1CCCN1C(=O)CP(=O)(O)CCCCc1ccccc1 | 180 nM | 56% | 86% | 92% | – | – | – | Ki [2]: 15 nM; inhibition in vivo at 150 µmol/kg [6]: 75%; inhibition in vivo at 50 µmol/kg [7]: 47%; inhibition in vivo at 15 µmol/kg [8]: 13% |
| CCOC(=O)[C@H](CCc1ccccc1)N[C@@H](C)C(=O)N1CC2(C[C@H]1C(=O)O)SCCS2 | – | – | – | – | – | – | – | inhibition in vivo at 0.5 µmol/kg [9]: 41%; inhibition in vivo at 1.5 µmol/kg [10]: 87%; inhibition in vivo at 0.15 µmol/kg [11]: 15% |
| O=C(O)[C@@H]1C[C@H](Sc2ccccc2)CN1C(=O)CP(=O)(O)CCCCc1ccccc1 | 20 nM | 34% | 65% | 88% | 27% | – | – | – |
| O=C(O)[C@@H]1C[C@@H](C2CCCCC2)CN1C(=O)CP(=O)(O)CCCCc1ccccc1 [FOSINOPRILAT] | 11 nM and 4 nM | 87% | – | – | 68% | 21% | 28% | Ki [2]: 1.5 nM; inhibition in vivo at 15 µmol/kg [15]: 71% |
| O=C(O)[C@@H]1C[C@H](C2CCCCC2)CN1C(=O)CP(=O)(O)CCCCc1ccccc1 | 7 nM | 84% | – | – | 73% | 26% | 13% | inhibition [16]: 72% |
| O=C(O)[C@@H]1C[C@@H](Sc2ccccc2)CN1C(=O)CP(=O)(O)CCCCc1ccccc1 | 17 nM | 48% | 69% | 78% | 19% | 20% | – | – |
| CO[C@@H]1C[C@@H](C(=O)O)N(C(=O)CP(=O)(O)CCCCc2ccccc2)C1 | 100 nM | 73% | – | – | – | – | – | inhibition in vivo at 0.015 µmol/kg [17]: 23%; inhibition in vivo at 0.05 µmol/kg [18]: 33% |
| C[C@H](CS)C(=O)N1CCC[C@H]1C(=O)O [CAPTOPRIL] | – | 87% | 91% | – | 66% | 18% | 79% | inhibition in vivo at 0.5 µmol/kg [9]: 42%; inhibition in vivo at 1.5 µmol/kg [10]: 61%; inhibition in vivo at 50 µmol/kg [7]: 93%; inhibition in vivo at 15 µmol/kg [8]: 78%; inhibition in vivo at 5 µmol/kg [19]: 93% |
